Shown are actives, neighbours in structure and some others; about 2.1% of the full set was active somewhere.
Ba/F3 V617F tox: lowers viability of Ba/F3 cells expressing EpoR and JAK2V617F; 220,000 compounds, 1.1% hits; inhibition, % at 5.6 µM; AID 1446; ATP luminescence;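 active = inhibition above the campaign mean plus 3 SD over all tested compounds, cut at about 24% in these data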;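 note: cytokine-independent growth of Ba/F3 cells driven by EpoR plus mutant JAK2; 0% = DMSO-treated cells and 100% = JAK inhibitor I control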
BaF3 parental: counter-screen for JAK2V617F inhibitors: parental Ba/F3 viability inhibitors. inhibition, % at 5.6 µM. CellTiter-Glo ATP luminescence. 220,000 compounds, 1.1% hits;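 active = inhibition above a per-campaign cutoff, the mean inhibition of all tested compounds plus 3 SD, cut at about 27% in these data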;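 note: 0% = DMSO wells and 100% = JAK Inhibitor I control wells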
b-catenin transl: alters nuclear translocation of beta-catenin in HeLa cells; nuclear translocation activity, % at 5 µM; 190,000 compounds, 0.3% hits; AID 1665; immunofluorescence imaging;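 active = nuclear translocation activity above 50% at 5 µM, with a well cell count of 50 or more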;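 note: per-cell ratio of nuclear to cytoplasmic median beta-catenin stain intensity; plate controls were DMSO negative control for no effect and GSK-3 inhibitor IX positive control for full effect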
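Technique: fluorescence imaging of beta-catenin antibody stain plus DAPI / Material: human HeLa cell line / Incubation: compound treatment 24 h, 37°C, 5% CO2 / Read-out basis: % activation of per-cell nuclear versus cytoplasmic median beta-catenin signal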
KLF5 inhibitor: suppresses KLF5 promoter-driven expression; inhibition, % at 5 µM; 290,000 compounds, 0.23% hits; DLD-1 KLF5 promoter-luciferase reporter, luminescence;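 active = inhibition above a per-plate limit of that plate's mean compound inhibition plus 3 SD, cut at about 60% in these data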;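 note: 0% = DMSO wells and 100% = LY294002 at 200 µM; higher means less KLF5 promoter-driven luciferase light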
MT stabilize HCS: microtubule stabilizers in HeLa cells | % tubulin-high responders, % at 10 µM | 200,000 compounds, 0.83% hits | HeLa tubulin immunostaining HCS, 24 h; share of cells brighter than vehicle mean+2SD;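 active = plate Z-score above 3 for both tubulin-high and condensed-nucleus cell shares, with cell loss under 80%, at 10 µM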;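 note: anti alpha tubulin signal scored within the nucleus-defined area of each cell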
IEC-6 cytotox: counter-screen for KLF5 inhibitors: cytotoxicity in IEC-6 cells | IEC-6 cytotoxicity, luminescence viability | inhibition, % at 5 µM | 290,000 compounds, 0.78% hits | AID 1825;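 note: 0% = plate median of test compound wells and 100% = cytotoxic reference compound wells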
IEC-6 tox confirm: IEC-6 cytotoxicity, confirmation assay. shares compounds with IEC-6 cytotox. IEC-6 rat intestinal epithelial viability, luminescence. inhibition, % at 5 µM. 1,900 compounds, 63% hits. AID 1907;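 note: 0% = vehicle and 100% = reference cytotoxic drug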
* marks the source's active call; other numbers are inactive results; . = no result shown. Cut-off read from the data, not from the text of the source, unless noted: active = inhibition above about 22%; inactive = the rest.

SMILES	Ba/F3 V617F tox	BaF3 parental	b-catenin transl	KLF5 inhibitor	MT stabilize HCS	IEC-6 cytotox	IEC-6 tox confirm
CC(=O)Nc1nc(NC(=O)/C=C/c2ccccc2)n(-c2ccccc2)n1	5.3	10.4	1.3	27.0	3.0	24.1*	16.7
COc1ccc(/C=N\NC(=O)c2ccccc2F)cc1COc1ccc(F)cc1F	.	.	.	59.6	.	80.5*	62.5*
Brc1ccccc1C1=Nn2c(nnc2-c2ccccc2)SC1	36.9*	32.0*	.	-4.5	1.1	27.3*	21.5
CC1(C)Cc2nc3sc4c(SCC(=O)NCc5ccccc5)ncnc4c3cc2CO1	53.0*	36.4*	.	15.4	35.1*	47.9*	51.1*
CCCn1c(SCC(=O)NC2CCCC(C)C2C)n[nH]c1=O (configuration not stated)	2.1	8.5	.	-18.9	1.9	-4.5	.
Cc1sc(NC(=O)c2c(F)cccc2F)nc1-c1ccccc1	.	.	.	-32.9	.	-1.1	.
C=CCSc1nccc(-c2nn(-c3ccc(C)cc3)ccc2=O)n1	36.8*	46.3*	33.1	20.4	39.3*	39.1*	34.0*
CC(C)n1cc(/C=C2/NC(=O)N(c3cccc(Cl)c3)C2=O)c2ccccc21	0.0	1.0	-0.4	-1.9	20.2	5.3	.
CCN(CC)CCC(=O)Nc1cccc2c1C(=O)c1ccccc1C2=O	85.0*	67.6*	0.0	23.2	.	26.5*	24.3*
CC(=O)N1CCCc2cc(S(=O)(=O)N3CCCC(C(=O)Nc4ccccc4C)C3)ccc21 (configuration not stated)	.	.	.	1.5	.	-1.0	.
COCC(=O)Nc1ccc(F)cc1	0.2	0.8	-1.8	-3.2	6.9	1.7	.
CCOC(=O)N1CCN(C(=O)c2cn(CC)c3ccc(S(=O)(=O)N4CCCCC4)cc3c2=O)CC1	3.4	5.0	0.3	11.3	2.6	2.1	.
O=C1c2cccc3c([N+](=O)[O-])ccc(c23)C(=O)N1O	.	.	.	-22.1	.	85.4*	11.4
CC(C)(C)c1ccc(C(=O)NNC(=S)NC(=O)c2cccnc2)cc1	.	.	.	26.5	.	30.2*	22.9*
Cc1cc(N2CCN(C(c3ccccc3)c3ccccc3)CC2)n2ncnc2n1	-2.9	-1.5	-0.7	-12.2	6.1	-0.7	.
COc1ccc(S(=O)(=O)N(CC(=O)NCc2ccco2)C2CCCCC2)cc1OC	6.3	6.1	-0.7	3.7	3.7	-1.3	.
O=C(Nc1ccc(N2CCN(C(=O)c3ccccc3)CC2)cc1)c1ccc2c(c1)OCO2	71.5*	70.3*	-3.4	58.5	3.5	25.8*	21.8
Cc1c(CNC2CCCC2)c(C(=O)O)c(C)n1Cc1ccccc1	-4.8	-0.7	1.0	-4.3	3.6	1.7	.
CC1SCC(NC(=O)c2cccc(Cl)c2)CS1 (configuration not stated)	-5.4	-1.1	-1.3	-7.5	.	-6.1	.
COc1ccc(NC(=O)c2ccc([N+](=O)[O-])o2)cc1	.	.	.	-19.5	.	43.5*	1.3
Cc1nc(NC(=O)c2ccccc2)sc1-c1csc(NCc2ccccc2)n1	3.1	7.6	-0.8	-76.2	1.2	11.4	.
COC(=O)c1cccc(Nc2c3c(nc4ccccc24)CCC3)c1	.	.	.	-7.2	.	27.7*	8.0
C[N+](C)(CC#N)C/C=C\c1ccccc1	5.2	9.5	-0.4	-29.1	2.8	6.1	.
O=S(=O)(Nc1ccccc1)c1ccc(-c2cnc(C3CC3)o2)cc1	.	.	.	39.1	.	41.5*	32.6*
Cc1ccccc1OCC(O)CNC1CCC(NCC(O)COc2ccccc2C)CC1 (configuration not stated)	.	.	.	-33.9	.	100.9*	101.0*
SMILES	Ba/F3 V617F tox	BaF3 parental	b-catenin transl	KLF5 inhibitor	MT stabilize HCS	IEC-6 cytotox	IEC-6 tox confirm
CC1(C)N=C(N)N=C(N)N1c1ccc(Oc2ccc(Cl)cc2)c(Cl)c1	.	.	.	2.1	.	55.1*	32.7*
Cc1cnc(C(=O)Nc2cccc3cccnc23)cn1	89.6*	33.5*	1.7	-0.8	2.4	91.4*	18.1
CC1CCCN(S(=O)(=O)c2ccc(C(=O)Nc3nnc(-c4ccco4)o3)cc2)C1 (configuration not stated)	.	.	.	50.6	.	25.0*	16.3
CC[n+]1ccc(/C=C2\Sc3ccccc3N2CCCS(=O)(=O)[O-])c2ccccc21	0.8	2.5	0.1	-21.4	1.9	-0.8	.
O=C(c1ccco1)N1CCN(Cc2nc(-c3cccs3)no2)CC1	1.0	-0.1	1.2	-18.6	2.3	3.8	.
Cc1cc(C)cc(NS(=O)(=O)c2ccc3c(c2)c(=O)n(C)c(=O)n3C)c1	49.2*	66.6*	0.2	33.3	2.1	35.2*	33.3*
COc1ccc(C(=O)c2ccc(OC)cc2OC)cc1	3.4	-1.6	55.7*	28.2	.	25.2*	13.6
CC1CC2(C)Oc3ccccc3CC2C(C)C1CNCCCN(C)C (configuration not stated)	101.5*	104.4*	57.3*	4.0	3.0	34.1*	100.3*
Cn1cc([N+](=O)[O-])c(C(=O)Nc2sc3c(c2C#N)CCC3)n1	.	.	.	13.9	.	91.9*	29.4*
CC(Oc1ccc(C#N)cc1)C(=O)c1ccc(F)c(F)c1 (configuration not stated)	0.4	-0.4	-1.6	-23.5	2.7	7.5	.
C/C(=N\NC(=O)c1ccc(F)cc1)c1ccccn1	.	.	.	38.0	.	32.5*	98.3*
O=C(Nc1ccc(N2CCOCC2)cc1)c1ccc([N+](=O)[O-])o1	.	.	.	10.4	.	79.4*	25.4*
CCOC(=O)c1cc2c(ccn2C)n1Cc1cc(C)ccc1C	-0.1	9.3	0.4	-16.7	2.2	46.1*	25.2*
COc1cccc(C2=NOC(C(=O)NCc3ccco3)C2)c1 (configuration not stated)	-4.8	0.6	.	-31.1	10.2	3.0	.
CCN(CC)CCNc1ccc(CO)c2sc3ccccc3c(=O)c12	65.9*	47.3*	-2.6	13.1	2.2	54.1*	63.6*
CN1CCc2c(sc(NC(=O)c3ccc4ccccc4c3)c2C(N)=O)C1	.	.	.	-89.6	.	49.8*	26.3*
COc1ccc(CCNC(=O)c2cc3c(=O)n4cccc(C)c4nc3n(Cc3ccncc3)c2=N)cc1	.	.	-2.8	.	.	.	.
NC(N)=NCC(O)CN(c1ccccc1)c1ccccc1 (configuration not stated)	6.3	10.0	6.6	7.4	.	7.5	.
CCc1nnc(NC(=O)c2nc(S(=O)(=O)Cc3ccccc3)ncc2Cl)s1	.	.	.	8.7	.	34.0*	6.6
Cn1cccc1/C=C1\SC(=Nc2ccc(O)cc2)NC1=O	89.0*	86.7*	82.7*	46.3	.	89.6*	66.3*
CC(=O)c1sc(NC(=O)COc2ccc(C)c(C)c2)nc1C	-1.1	2.4	2.8	-13.9	2.7	0.4	.
CCOc1ccc2c(c1)OC(c1ccc(OC)cc1)(C(F)(F)F)NC2=O (configuration not stated)	78.3*	76.8*	-1.6	45.2	15.8	81.0*	54.9*
COc1ccccc1-c1nnc(NC(=O)c2ccc(S(=O)(=O)N(C)CC3CCCO3)cc2)o1 (configuration not stated)	.	.	.	49.1	.	12.1	.
COc1cccc(C(=O)Oc2ccc(N3C(=O)CCC3=O)c(C)c2)c1	1.2	6.1	-6.2	-17.2	1.7	-9.3	.
COc1cc(C(=O)N/N=C/c2coc3ccccc3c2=O)cc(OC)c1OC	.	.	.	-40.0	.	70.1*	2.2
COc1ccc(-c2cc(CNS(=O)(=O)c3ccc(F)cc3)on2)cc1	-1.0	7.0	0.3	-10.4	0.1	0.4	.
FC(F)(F)c1cnc(Sc2nnc(-c3cccs3)n2CC2CCCO2)c(Cl)c1 (configuration not stated)	1.1	-0.3	1.8	-46.6	1.3	25.2*	33.5*

Bioassay records deposited in PubChem by several laboratories.
